Data: paper PMC3913000 (Nature chemical biology, 2013)
Entries after “also recorded” stand apart in the source; their conditions may differ.

How the values were obtained:
[1] = test system: IgE^dansyl; assay: Fluorescence quenching assay, hapten binding to IgE^dansyl; details: dansyl-IgE^dansyl versus NF-IgE^DNP
How it was run: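 Monovalent hapten titrated into 10 nM IgE in PBS. Binding read as quenching of IgE tryptophan fluorescence at 335 nm, which occurs only when hapten and IgE are in proximity (<10 nm). Monovalent binding constants were derived from the quenching. At least triplicate.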

[2] = test system: RBL cells; assay: Inhibition of allergen-induced RBL mast cell degranulation; assay type: cell-based, rat; details: equimolar IgE^DNP and IgE^dansyl; 500 nM HtTA [dansyl2NF2]
[3] = target: IgE; details: read-out: Kd for IgE (nucleotide-binding site ligand); cited from earlier work

| difference in affinity between dansyl-IgE^dansyl and NF-IgE^DNP pairs [1] | Molecule | inhibition of HtTA [dansyl2NF2]-induced degranulation [2] | Kd [3] |
| --- | --- | --- | --- |
| 760 fold | dansyl |  |  |
|  | O=C(O)CCCc1c[nH]c2ccccc12 [IBA, indole-3-butyric acid] | did not inhibit degranulation; also recorded: no inhibition of mast cell degranulation was observed | 4.5 ± 0.6 µM |
